Data: PMC4517987 (Bioorganic & medicinal chemistry, 2015)
pIC50: −log10 of the molar value. Where a name gives a salt, the structure may show the parent alone.

Experiments:
[1] = tested on: Plasmodium yoelii; settings: murine model of Plasmodium yoelii; ref unpublished observations; cited from earlier work
[2] = tested on: late (>90% stage IV/V) gametocytes of P. falciparum (NF54-Mal8p1.16-GFP-Luc); test: Gametocytocidal luciferase reporter assay, late gametocytes; type: cell-based, Plasmodium falciparum; settings: 5 µM, 48 h, inhibition of luciferase readout
How it was run: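 Gametocytes induced from synchronized asexual cultures in the NF54-Mal8p1.16-GFP-Luc line: glucose-free medium under hypoxia, with daily changes, and 50 mM N-acetyl glucosamine on days 1–4 to remove asexual forms. Assays set up on day 10 in triplicate at 2% gametocytemia and 2% hematocrit, 48 h, 37 °C, hypoxic. Luciferin added to lysates at room temperature and luminescence read with 10 s integration; % inhibition derived.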

[3] = tested on: intraerythrocytic P. falciparum parasites; test: Flow cytometric analysis of nuclear content and parasitemia; type: cell-based, Plasmodium falciparum; settings: 1 × IC90, continuous treatment for 96 h
How it was run: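 Intraerythrocytic parasites (2% parasitemia, 2% hematocrit) treated in duplicate, with untreated (DMSO) controls. Samples taken at 24, 48, 72 and 96 h. Nuclear content (1 N rings/early trophozoites, 2 N trophozoites, >2 N schizonts) and parasitemia measured from SYBR Green I fluorescence by flow cytometry in the FITC channel (488 nm excitation; 502 nm long-pass and 530 nm band-pass emission).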

[4] = tested on: intraerythrocytic P. falciparum 3D7; settings: cited from earlier work
[5] = tested on: HepG2 cells; settings: HepG2 vs P. falciparum; cited from earlier work
[6] = tested on: β-hematin formation; test: NP-40 mediated β-hematin formation assay; type: biochemical
[7] = tested on: HepG2 cells; test: Cytotoxicity against HepG2 cells, lactate dehydrogenase; type: cell-based, human; settings: GI50 mammalian cell (HepG2)/IC50 P. falciparum (3D7)

In the case of C(CCCNCCCNCC1CCCCCC1)CCCNCCCNCC1CCCCCC1 [Compound 5], the “Reduction of parasitemia and extension of life span” value [1] is listed as “as effective as pyrimethamine at reducing parasitemia and extending life span”.

For S=C(NCCCNCCCCCNCCCNC(=S)NCCC(c1ccccc1)c1ccccc1)NCCC(c1ccccc1)c1ccccc1 [Compound 11, 1,13-Bis-{3-[1-(3′,3′-diphenylpropyl)thiourea]}-4,10-diazatridecane dihydrochloride], the “Gametocytocidal activity, late-stage gametocytes” value [2] was “fully inhibitory”.

In the case of O=C(NCCCNCCCCCNCCCNC(=O)NCC(c1ccccc1)c1ccccc1)NCC(c1ccccc1)c1ccccc1 [Compound 15, 1,13-Bis-{3-[1-(2′,2′-diphenylethyl)urea]}-4,10-diazat-ridecane dihydrochloride], the “Time to complete cessation of parasite proliferation” value [3] was ≤ 24 h.

In the case of CCCNC(=O)NCCCNCCCCCCNCCCNC(=O)NCCC [Compound 53], the “P. falciparum IC50 (previously reported analogues)” value [4] is given as “inactive”.

For S=C(NCCCNCCCCCNCCCNC(=S)NC(c1ccccc1)c1ccccc1)NC(c1ccccc1)c1ccccc1 [Compound 9, 1,13-Bis-{3-[1-(1’,1’-diphenylmethyl)thiourea]}-4,10-diazatridecane dihydrochloride], the “Gametocytocidal activity, late-stage gametocytes” value [2] was “fully inhibitory”.

For S=C(NCCCNCCCCCCNCCCNC(=S)NCc1ccccc1)NCc1ccccc1 [Compound 28], the “Selectivity (SI) compared to HepG2 cells (previously reported analogues)” value [5] is listed as > 1000.

For O=C(NCCCNCCCCCCCNCCCNC(=O)NC(c1ccccc1)c1ccccc1)NC(c1ccccc1)c1ccccc1 [Compound 29], the “Selectivity (SI) compared to HepG2 cells (previously reported analogues)” value [5] is given as > 1000.

In the case of CCNC(=O)NCCCNCCCCCCNCCCNC(=O)NCC [Compound 54], the “P. falciparum IC50 (previously reported analogues)” value [4] is listed as “inactive”.

In the case of O=C(NCCCNCCCCCNCCCNC(=O)NCc1ccccc1)NCc1ccccc1 [Compound 13, 1,13-Bis-{3-[1-(benzyl)urea]}-4,10-diazatridecane dihydrochloride], the “β-hematin formation inhibition, concentration without activity” value ([6]; no activity even at 1 mM) was > 1 mM.

With S=C(NCCCNCCCCCNCCCNC(=S)NCC(c1ccccc1)c1ccccc1)NCC(c1ccccc1)c1ccccc1 [Compound 10, 1,13-Bis-{3-[1-(2′,2′-diphenylethyl)thiourea]}-4,10-diazatridecane dihydrochloride] the “Selectivity index (SI)” value [7] was > 1000.

With O=C(NCCCNCCCCCNCCCNC(=O)NCCC(c1ccccc1)c1ccccc1)NCCC(c1ccccc1)c1ccccc1 [Compound 16, 1,13-Bis-{3-[1-(3′,3′-diphenylpropyl)urea]}-4,10-diazatridecane dihydrochloride] the “Time to complete cessation of parasite proliferation” value [3] was ≤ 24 h and the pIC50 ([6]; read-out: β-hematin formation inhibition IC50, NP-40 mediated, n = 3) was < 3.40.
